Measured values gathered from unrelated publications.
Compare with care: the assays were run in different laboratories.
Effect on: binding
PIK3CG: Phosphatidylinositol 4,5-bisphosphate 3-kinase catalytic subunit gamma isoform (PIK3CG, Homo sapiens, UniProt P48736)
CREBBP bromodomain: CREB-binding protein, bromodomain (CREBBP, Homo sapiens, UniProt Q92793)
tspO A138F: tspO (Cereibacter sphaeroides, UniProt Q9RFC8, A138F)

Nc1nc2c(ncn2[C@@H]2O[C@H](COP(=O)(O)OP(=O)(O)O)[C@@H](OP(=O)(O)OP(=O)(O)O)[C@H]2O)c(=O)[nH]1 — Kd (Dihydrofolate synthase/folylpolyglutamate synthase (Escherichia coli, UniProt P08192); ITC): 130 µM
CCOc1cc(-c2nncn2C)ccc1Nc1ncc2cc(C)nc(NCC(C)(C)C)c2n1 — Kd (Mitogen-activated protein kinase kinase kinase 15 (MAP3K15, Homo sapiens, UniProt Q6ZN16); competition with immobilised ligand): > 10 µM
CCC(=O)N1CCC(C(=O)NCC(=O)N2CCN(c3nc(-c4cnc(N)nc4C(F)F)nc(N4CCOCC4)n3)CC2)CC1 — Kd (PIK3CG; competition with immobilised ligand): 0.0013 µM
OC[C@H]1OC(O)[C@H](O)[C@@H](O)[C@@H]1O (some centres unmarked) — Kd (Nucleolar RNA helicase 2 (Homo sapiens, UniProt Q9NR30); MST): 3.26 µM
Cn1cc(C(=O)Nc2cccc(C(=O)O)c2)ccc1=O — Kd (CREBBP bromodomain; competition with immobilised ligand): 4.1 µM
C=CC1=C(C)C2=Cc3c(C=C)c(C)c4[n]3[Fe]([Cl])[n]3c(c(C)c(CCC(=O)O)c3=CC3=NC(=C4)C(C)=C3CCC(=O)O)=CC1=N2 — Kd (tspO A138F; fluorescence): 0.7 µM
CCCc1cc(N=Nc2cc(S(=O)(=O)O)c(C)cc2C)ccc1O — Kd (CREBBP bromodomain; fluorescence): 97 µM
C=CC1=C(C)c2cc3[nH]c(cc4nc(cc5[nH]c(cc1n2)c(C)c5CCC(=O)O)C(CCC(=O)O)=C4C)c(C)c3C=C — Kd (tspO A138F; fluorescence): 0.7 µM
CC1=C(/C=C/C(C)=C/C=C/C(C)=C/C=O)C(C)(C)CCC1 — Kd (Cellular retinoic acid-binding protein 2 (CRABP2, Homo sapiens, UniProt P29373, L122E/R112E/R133K); fluorescence): 0.894 µM
C=CC(=O)N1CCC(C(=O)NCC(=O)N2CCN(c3nc(-c4cnc(N)nc4C(F)F)nc(N4CCOCC4)n3)CC2)CC1 — Kd (PIK3CG; competition with immobilised ligand): 0.0016 µM
Cn1nnc2ccc(NC(=O)c3cccc(C(=O)O)c3)cc21 — Kd (CREBBP bromodomain; competition with immobilised ligand): 17 µM
